Only some compounds are listed: those with a hit (about 5.9% of all), similar ones and a draw of the others.
Measles CPE: compounds protecting cells from measles virus cytopathic effect, primary screen, measles RdRp inhibitor project, single point, MLSMR library, absorbance; Measles virus-infected cells, CPE protection; protection (pct of control), % at 4 µM; 140,000 compounds, 1.5% hits; in the data active means protection mostly above about 24%, no sharp cut-off; inactive means mostly below about 26%
Cav32 inh: Cav3.2 calcium influx blockers – cell-based, Fluo-4 calcium fluorescence, FDSS, MLSMR library, primary screen; Voltage-dependent T-type calcium channel subunit alpha-1H (Homo sapiens), O95180; Cav3.2-expressing cells; hits give low values; B-score at 10 µM; 100,000 compounds, 4% hits;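 active means single-dose well whose peak fluorescence ratio is a statistical outlier from its plate by either plate-standardised score or position-corrected B-score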
Target sequence (O95180 whole entry, looked up): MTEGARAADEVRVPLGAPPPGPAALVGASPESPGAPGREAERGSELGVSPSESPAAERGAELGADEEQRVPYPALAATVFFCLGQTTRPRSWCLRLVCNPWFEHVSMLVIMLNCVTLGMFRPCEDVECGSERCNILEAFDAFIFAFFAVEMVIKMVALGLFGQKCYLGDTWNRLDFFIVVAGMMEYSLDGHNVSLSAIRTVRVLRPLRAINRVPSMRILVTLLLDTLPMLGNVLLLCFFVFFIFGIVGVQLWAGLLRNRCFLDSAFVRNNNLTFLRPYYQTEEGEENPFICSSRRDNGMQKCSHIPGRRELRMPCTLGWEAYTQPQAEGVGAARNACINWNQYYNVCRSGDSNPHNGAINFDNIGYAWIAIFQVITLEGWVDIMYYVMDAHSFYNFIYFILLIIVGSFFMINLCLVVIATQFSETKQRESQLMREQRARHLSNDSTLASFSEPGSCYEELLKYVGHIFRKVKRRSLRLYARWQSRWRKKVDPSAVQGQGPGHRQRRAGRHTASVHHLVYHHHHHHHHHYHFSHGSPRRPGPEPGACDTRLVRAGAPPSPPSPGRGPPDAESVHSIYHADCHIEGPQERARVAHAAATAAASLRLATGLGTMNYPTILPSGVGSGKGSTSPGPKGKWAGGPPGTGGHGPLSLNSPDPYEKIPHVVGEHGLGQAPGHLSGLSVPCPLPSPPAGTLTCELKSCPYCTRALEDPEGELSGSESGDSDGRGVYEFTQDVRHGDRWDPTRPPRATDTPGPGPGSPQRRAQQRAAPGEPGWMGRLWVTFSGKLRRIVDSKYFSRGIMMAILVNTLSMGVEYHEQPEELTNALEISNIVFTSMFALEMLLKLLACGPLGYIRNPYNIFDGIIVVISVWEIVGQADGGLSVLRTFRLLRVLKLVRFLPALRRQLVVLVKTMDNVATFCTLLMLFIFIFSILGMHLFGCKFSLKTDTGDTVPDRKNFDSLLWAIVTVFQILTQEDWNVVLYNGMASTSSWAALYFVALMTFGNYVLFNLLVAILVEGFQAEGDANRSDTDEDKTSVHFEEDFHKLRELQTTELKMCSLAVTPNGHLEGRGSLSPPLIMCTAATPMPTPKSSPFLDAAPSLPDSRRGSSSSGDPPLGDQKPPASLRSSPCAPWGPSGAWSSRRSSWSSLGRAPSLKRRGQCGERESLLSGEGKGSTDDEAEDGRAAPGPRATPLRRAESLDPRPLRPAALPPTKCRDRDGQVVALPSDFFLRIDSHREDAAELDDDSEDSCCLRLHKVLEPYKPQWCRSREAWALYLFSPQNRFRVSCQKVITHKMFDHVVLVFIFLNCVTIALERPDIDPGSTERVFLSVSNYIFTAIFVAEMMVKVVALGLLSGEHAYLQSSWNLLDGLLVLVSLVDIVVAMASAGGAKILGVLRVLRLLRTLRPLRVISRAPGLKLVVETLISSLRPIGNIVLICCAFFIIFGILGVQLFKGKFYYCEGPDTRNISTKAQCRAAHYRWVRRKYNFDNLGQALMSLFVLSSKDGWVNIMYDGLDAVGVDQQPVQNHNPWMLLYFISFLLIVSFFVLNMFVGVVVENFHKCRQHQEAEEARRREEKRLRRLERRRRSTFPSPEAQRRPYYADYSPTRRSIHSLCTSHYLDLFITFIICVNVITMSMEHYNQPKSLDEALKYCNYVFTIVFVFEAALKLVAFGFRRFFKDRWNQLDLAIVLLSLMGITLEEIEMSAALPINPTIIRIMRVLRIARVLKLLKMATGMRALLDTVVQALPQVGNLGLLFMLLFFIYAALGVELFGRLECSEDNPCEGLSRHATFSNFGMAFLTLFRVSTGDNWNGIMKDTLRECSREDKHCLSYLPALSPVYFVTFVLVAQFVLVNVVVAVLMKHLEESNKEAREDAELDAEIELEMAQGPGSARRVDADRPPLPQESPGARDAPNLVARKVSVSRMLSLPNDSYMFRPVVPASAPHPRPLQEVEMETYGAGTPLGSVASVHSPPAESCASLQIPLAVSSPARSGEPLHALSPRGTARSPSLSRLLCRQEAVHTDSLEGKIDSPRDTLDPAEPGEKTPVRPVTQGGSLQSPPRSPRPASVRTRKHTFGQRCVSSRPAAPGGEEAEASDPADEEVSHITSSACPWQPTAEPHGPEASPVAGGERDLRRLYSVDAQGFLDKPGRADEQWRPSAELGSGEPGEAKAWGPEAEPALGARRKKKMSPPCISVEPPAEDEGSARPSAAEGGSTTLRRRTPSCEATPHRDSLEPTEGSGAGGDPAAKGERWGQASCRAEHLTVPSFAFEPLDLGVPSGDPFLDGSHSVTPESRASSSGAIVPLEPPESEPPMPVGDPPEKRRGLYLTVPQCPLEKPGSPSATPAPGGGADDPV
DAT uptake mod: changed hDAT dopamine uptake under cocaine IC80, either direction, primary screen, cocaine antagonist project, cell-based, LLC-PK1 hDAT, [14C]-dopamine uptake, MLSMR; 110,000 compounds, 1.3% hits; LLC-PK1 hDAT cells, [14C]-dopamine uptake with cocaine IC80; actives deviate in either direction; B-score at 10 µM;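 active means Z score or B-score, a plate-position-corrected score, falls beyond the plate's 99.7% confidence bounds, in either direction; inactive means both scores lie inside the 99.7% bounds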;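 further: scored against the spread of the other compound wells on the same plate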
Phagocyt inh: inhibitors of macrophage phagocytosis, primary screen, imaging, J774A.1 cells, IgG beads; inhibition, % at 5 µM; 110,000 compounds, 0.07% hits; J774A.1 macrophage IgG-bead phagocytosis;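 active means inhibition above the mean of the plate negative controls plus 5 SD, cut at about 13% in these data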;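 further: phagocytic index as fraction of beads internalized from green versus red external bead signal; plate controls were DMSO negative control for no effect and cytochalasin-D positive control for full effect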
PTK2B oligo ant: antagonists of Pyk2 self-association, primary screen, Q293 cells, FERM NanoBiT luminescence, HTS; 99,000 compounds, 0.83% hits; hits give low values; AID 1347419, 2020; Protein-tyrosine kinase 2-beta (Homo sapiens), Q14289; z-score (the deposit names both 25 µM and 10 µM);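 active means Z-score of -3 or lower, scaled per plate to the spread of control and sample wells; inactive means z-score above -3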;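 further: negative z-score means lost luminescence so less FERM oligomerization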
HIV Rev-RRE inh: HIV-1 Rev-RRE binding inhibitors, primary screen, biochemical, FRET, protein-RNA interaction. P05866. Rev peptide-RRE RNA binding. inhibition, % at 8 µM. 97,000 compounds, 0.79% hits. AID 704, 2007;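 active means inhibition above the screen-wide mean plus 3 SD, cut at about 35% in these data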;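 further: 0% = median DMSO wells and 100% = median Neomycin B control wells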
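System: Cy5-labelled duplex RRE RNA binding fluorescein-labelled HIV Rev peptide; Signal: fluorescein-to-Cy5 FRET, 480 nm excitation; Also added: labelled Rev peptide; Compound: one concentration, 8 µM nominal; Buffer or medium: HEPES pH 7.5 salt buffer with EDTA; Read-out: % inhibition of FRET ratio versus controls; Schedule: 5 min preincubation and 15 min binding, 25 °C.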
Starred values were filed as active, the others as inactive; nt = not tested or not shown.

SMILES | Measles CPE | Cav32 inh | DAT uptake mod | Phagocyt inh | PTK2B oligo ant | HIV Rev-RRE inh
COC(=O)CCCCCNc1ccc(C(=O)OC)cc1N | 30.2* | 1.11 | -0.301 | 2.3 | 0.9 | -3.2
O=c1c2ccccc2nc(SCc2cc(F)cc3c2OCOC3)n1Cc1ccco1 | 2.8 | -5.98* | -0.574 | 2.5 | -0.62 | 6.1
CCOC(=O)Cc1csc(NC(=O)c2cccs2)n1 | 4.9 | -5.39* | 0.0723 | -0.7 | 1.02 | nt
CC(=O)c1ccc(NC(=O)Nc2cccc(Cl)c2)cc1 | 21.7 | -2.7 | -3.89* | nt | -0.02 | 8.2
CCOc1ccccc1N1CCN(C(=O)CCCc2nc3ccccc3s2)CC1 | 9.0 | nt | nt | -12.2 | nt | nt
CNC(=O)CSc1nnc(SCCC(=O)O)s1 | 1.5 | nt | nt | -6.7 | nt | nt
O=c1c2ccccc2nc(/C=C/c2c[nH]c3ccccc23)n1-c1ccc([N+](=O)[O-])cc1 | 32.1* | nt | nt | 5.5 | nt | nt
COc1ccc(O)c(/C=N/Nc2nc(Nc3ccccc3)nc(-n3nc(C)cc3C)n2)c1 | 4.9 | -4.45* | -0.506 | 0.5 | -1.75 | -6.5
Cc1ccc(-c2nc3n(n2)Cc2ccccc2-3)cc1 | 7.1 | 0.629 | -0.0367 | nt | 0.46 | 4.7
Cc1cc(N2CCCCC2)nc(SCC(=O)c2ccccc2)n1 | 4.4 | -4.03 | 0.484 | -1.7 | -1.26 | 3.2
CCN(CC)c1ccc(C(=O)OCC(=O)Nc2sccc2C#N)cc1 | 16.1 | nt | nt | -9.6 | nt | nt
Cn1cc(C(c2ccccn2)c2cn(C)c3ccccc23)c2ccccc21 | 8.1 | -6.56* | -1.16 | nt | -1.31 | 11.3
N#C/C(=N\Nc1ccc(Cl)cc1)C(=O)c1ccccc1 | 25.3 | -5.55* | -1.52 | -0.7 | -2.33 | -0.1
CN(c1cccc(NC(=O)c2ccc(Cl)c(S(=O)(=O)Nc3ccccc3)c2)c1)S(C)(=O)=O | 11.6 | -3.82 | 1.08 | 1.8 | -3.85* | 0.9
CC1CCCCN1C(=O)c1cc(-c2ccc(Cl)c(Cl)c2)on1 (stereo not given) | 45.7* | nt | nt | -1.5 | -0.47 | 8.8
C=C(C)Cn1c(-c2ccc(OC)cc2)nc2ccccc21 | 5.8 | -5.01* | 0.171 | -0.5 | -0.4 | 10.4
CC(=O)/C(C#N)=C1\NC(=O)C(Cc2ccc(C)c(C)c2)S1 (stereo not given) | 68.5* | -1.74 | nt | -2.6 | -0.67 | 10.6
OCCN1CCN(c2nc(-c3ccccc3)c3cc(Cl)ccc3n2)CC1 | 63.4* | nt | 0.659 | nt | -0.56 | 3.0
CCc1cc2c(SCC(=O)c3ccc(Cl)s3)ncnc2s1 | 7.0 | 0.15 | 0.553 | nt | -0.33 | 6.8
CN(C)c1ccc2c(c1)OC(N)=C(C#N)C2c1cccc(F)c1 (stereo not given) | 1.5 | nt | -2.14 | 0.7 | -3.15* | nt
COc1ccccc1N1CCN(C(c2ccc(C)cc2)c2nnnn2C(C)C)CC1 (stereo not given) | 2.3 | -4.14 | 3.07* | 0.3 | -1.48 | 3.7
O=C(CSc1nc2ccccc2o1)Nc1ccccc1 | 7.7 | -0.964 | -0.872 | -0.6 | 1.57 | 7.3
Cn1nc(-c2ccc(Cl)cc2)c2cc(C(=O)NCCN3CCOCC3)sc21 | 1.8 | 0.0538 | 2.61* | -0.3 | nt | 9.3
CCC(C)[C@H](NC(=O)Nc1cccc(OC)c1)C(=O)OC (stereo not given in full) | 19.3 | 0.12 | -0.037 | -0.2 | 0.84 | -0.9
CCN(c1cccc(C)c1)S(=O)(=O)c1ccc2c3c(cccc13)C(=O)N2 | 6.2 | -2.42 | 0.989 | nt | -3.13* | 12.3
CCC1(C)Cc2c(C#N)c(N)sc(=S)c2CO1 (stereo not given) | 1.8 | 0.381 | 0.856 | -1.1 | -0.71 | 14.4
CC12CCC(C(=O)NCc3ccccc3)(OC1=O)C2(C)C (stereo not given) | 4.2 | 0.767 | -1.3 | 1.6 | -0.35 | 2.0
CCCCC1(CC(=O)OC)C(=O)N(c2ccccc2)N(c2ccccc2)C1=O | 3.0 | nt | nt | -2.7 | nt | nt
Cn1cc(C(=O)c2ccc(Cl)cc2Cl)cc1C(=O)N/N=C(\N)COc1ccc(Cl)cc1Cl | 4.9 | nt | nt | nt | -0.49 | 7.4
